Measurements published in ChEMBL document CHEMBL3232838, “Synthesis, crystal structure and biological evaluation of some novel 1,2,4-triazolo[3,4-b]-1,3,4-thiadiazoles and 1,2,4-triazolo[3,4-b]-1,3,4-thiadiazines” (Eur J Med Chem, 2014).

Columns and labels:
[1] = test system: Leishmania major; test: Antileishmanial activity against promastigote form of Leishmania major at 1 uM after 72 hrs by MTT assay; assay type: functional
Summary of the method: (§1)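 Log-phase promastigotes grown at 25 °C in phenol-red-free D-MEM/F-12 with 10% heat-inactivated FBS, washed in PBS, seeded at 2.5×10⁶/mL (100 µL/well). Compounds in triplicate wells, 72 h at 25 °C; amphotericin B standard. MTT (5 mg/mL stock) 3 h, stopped with 50% isopropanol/10% SDS, OD570 minus 690. Percent inhibition vs control; mean ± SEM of three independent experiments.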

[2] = biological target: Intestinal-type alkaline phosphatase (Bos taurus, UniProt P19111); test: Inhibition of calf intestinal alkaline phosphatase using p-nitrophenyl phosphate as substrate preincubated for 10 mins before substrate addition after 30 mins
[3] = test system: NCI-H157; test: Anticancer activity against human NCI-H157 cells at 1 uM after 48 hrs by SRB assay; assay type: functional; details: NCI-H157, 48 h, read-out: GI
Summary of the method: (§2)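 RPMI-1640 culture with 10% heat-inactivated FBS, 2 mM glutamine, 1 mM pyruvate and penicillin/streptomycin at 37 °C, 5% CO2. Cells per 96-well well: H157 10⁴, BHK-21 5×10⁴. After 24 h, monolayers were exposed to 100, 10, 1 or 0.1 µM compound for 48 h, with vincristine as standard. Cells were fixed in cold 50% TCA (4 °C, 1 h) and stained with 0.4% SRB in 1% acetic acid (30 min). Dye was dissolved in 10 mM Tris and read at A490 minus A630. Read-out was percent inhibition.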

[4] = test system: Leishmania major; test: Antileishmanial activity against promastigote form of Leishmania major at 10 uM after 72 hrs by MTT assay; assay type: functional; summary of the method: as §1
[5] = test system: NCI-H157; test: Anticancer activity against human NCI-H157 cells at 10 uM after 48 hrs by SRB assay; assay type: functional; details: NCI-H157, 48 h, read-out: GI; summary of the method: as §2
[6] = Anticancer activity against Syrian golden hamster BHK21 cells at 0.1 uM after 48 hrs by SRB assay; assay type: functional; details: Mesocricetus auratus, BHK-21, 48 h; read-out: GI; summary of the method: as §2
[7] = Anticancer activity against Syrian golden hamster BHK21 cells at 100 uM after 48 hrs by SRB assay; assay type: functional; details: Mesocricetus auratus, BHK-21, 48 h; read-out: GI; summary of the method: as §2
[8] = test system: NCI-H157; test: Anticancer activity against human NCI-H157 cells at 100 uM after 48 hrs by SRB assay; assay type: functional; details: NCI-H157, 48 h, read-out: GI; summary of the method: as §2
[9] = biological target: Cholinesterase (Homo sapiens, UniProt P06276); test: Inhibition of human BChE using butyrylthiocholine iodide as substrate preincubated for 10 mins before substrate addition after 15 mins by Ellman's method
Summary of the method: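 Ellman assay in 50 mM Tris-HCl, 0.1 M NaCl, 0.02 M MgCl2, pH 8.0, with DMSO at 1% final. hBChE (3.4 U/mg) is preincubated with compound for 10 min at 25 °C. Blanks lack enzyme or substrate. IC50 from linear regression.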

[10] = test system: Leishmania major; test: Antileishmanial activity against promastigote form of Leishmania major at 100 uM after 72 hrs by MTT assay; assay type: functional; summary of the method: as §1
[11] = test system: Leishmania major; test: Antileishmanial activity against promastigote form of Leishmania major at 0.1 uM after 72 hrs by MTT assay; assay type: functional; summary of the method: as §1
[12] = biological target: Acetylcholinesterase (Electrophorus electricus, UniProt O42275); test: Inhibition of electric eel acetylcholinesterase using acetylthiocholine iodide as substrate preincubated for 10 mins before substrate addition after 15 mins by Ellman's method
[13] = Anticancer activity against Syrian golden hamster BHK21 cells at 1 uM after 48 hrs by SRB assay; assay type: functional; details: Mesocricetus auratus, BHK-21, 48 h; read-out: GI; summary of the method: as §2
[14] = test system: NCI-H157; test: Anticancer activity against human NCI-H157 cells at 0.1 uM after 48 hrs by SRB assay; assay type: functional; details: NCI-H157, 48 h, read-out: GI; summary of the method: as §2
[15] = Anticancer activity against Syrian golden hamster BHK21 cells at 10 uM after 48 hrs by SRB assay; assay type: functional; details: Mesocricetus auratus, BHK-21, 48 h; read-out: GI; summary of the method: as §2

Chain of Intestinal-type alkaline phosphatase (P19111 whole entry): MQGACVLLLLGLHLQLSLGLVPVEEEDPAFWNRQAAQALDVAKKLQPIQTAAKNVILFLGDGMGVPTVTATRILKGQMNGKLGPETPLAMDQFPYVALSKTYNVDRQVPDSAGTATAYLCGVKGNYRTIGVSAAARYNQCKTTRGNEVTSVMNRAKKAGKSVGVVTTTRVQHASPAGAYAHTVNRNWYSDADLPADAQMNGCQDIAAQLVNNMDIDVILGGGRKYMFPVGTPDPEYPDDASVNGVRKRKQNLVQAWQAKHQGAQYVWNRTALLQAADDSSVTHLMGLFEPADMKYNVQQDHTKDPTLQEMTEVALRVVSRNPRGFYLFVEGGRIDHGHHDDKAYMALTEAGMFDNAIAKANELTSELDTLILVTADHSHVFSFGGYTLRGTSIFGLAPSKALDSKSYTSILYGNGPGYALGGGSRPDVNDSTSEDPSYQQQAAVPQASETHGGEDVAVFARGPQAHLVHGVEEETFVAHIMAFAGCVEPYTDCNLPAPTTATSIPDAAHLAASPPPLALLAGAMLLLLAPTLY
Chain of Cholinesterase (P06276 whole entry): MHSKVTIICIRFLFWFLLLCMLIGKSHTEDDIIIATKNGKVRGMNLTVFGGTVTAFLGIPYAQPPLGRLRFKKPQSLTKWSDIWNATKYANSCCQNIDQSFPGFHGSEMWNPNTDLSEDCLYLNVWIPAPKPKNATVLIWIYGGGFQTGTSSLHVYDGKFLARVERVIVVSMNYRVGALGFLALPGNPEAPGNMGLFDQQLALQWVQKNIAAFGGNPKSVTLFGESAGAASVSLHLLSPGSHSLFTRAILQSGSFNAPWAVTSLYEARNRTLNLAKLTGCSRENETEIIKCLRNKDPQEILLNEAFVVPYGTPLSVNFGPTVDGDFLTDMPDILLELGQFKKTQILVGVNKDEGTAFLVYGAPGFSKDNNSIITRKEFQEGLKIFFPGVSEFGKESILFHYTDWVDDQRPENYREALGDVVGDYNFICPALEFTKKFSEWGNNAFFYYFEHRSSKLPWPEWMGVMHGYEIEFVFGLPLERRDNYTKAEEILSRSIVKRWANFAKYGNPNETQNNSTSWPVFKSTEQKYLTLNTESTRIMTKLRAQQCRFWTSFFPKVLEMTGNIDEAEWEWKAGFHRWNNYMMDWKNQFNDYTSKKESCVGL
Chain of Acetylcholinesterase (O42275 whole entry): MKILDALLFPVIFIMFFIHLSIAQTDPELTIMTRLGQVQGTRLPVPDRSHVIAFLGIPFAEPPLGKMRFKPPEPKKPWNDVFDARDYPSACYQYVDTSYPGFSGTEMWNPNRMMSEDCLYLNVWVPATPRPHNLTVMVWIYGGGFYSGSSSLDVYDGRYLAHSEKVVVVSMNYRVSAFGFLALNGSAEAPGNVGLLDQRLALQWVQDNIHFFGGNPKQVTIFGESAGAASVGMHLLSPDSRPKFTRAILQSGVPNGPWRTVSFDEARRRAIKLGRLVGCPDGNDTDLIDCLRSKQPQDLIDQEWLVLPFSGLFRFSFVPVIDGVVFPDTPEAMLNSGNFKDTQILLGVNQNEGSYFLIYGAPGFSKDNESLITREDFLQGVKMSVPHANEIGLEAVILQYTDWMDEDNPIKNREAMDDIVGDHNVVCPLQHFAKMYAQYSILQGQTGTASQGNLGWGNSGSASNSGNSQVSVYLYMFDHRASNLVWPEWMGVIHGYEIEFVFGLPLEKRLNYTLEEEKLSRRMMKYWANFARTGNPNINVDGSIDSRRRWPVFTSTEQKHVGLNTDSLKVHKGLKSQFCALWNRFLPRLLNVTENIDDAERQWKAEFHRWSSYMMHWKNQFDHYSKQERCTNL

SMILES | inhibition at 1 µM [1] [%] | IC50 [2] [µM] | inhibition of growth at 1 µM [3] [%] | inhibition at 10 µM [4] [%] | inhibition of growth at 10 µM [5] [%] | inhibition of growth at 0.1 µM [6] [%] | inhibition of growth at 100 µM [7] [%] | inhibition of growth at 100 µM [8] [%] | IC50 [9] [µM] | inhibition at 100 µM [10] [%] | inhibition at 0.1 µM [11] [%] | IC50 [12] [µM] | inhibition of growth at 1 µM [13] [%] | inhibition of growth at 0.1 µM [14] [%] | inhibition of growth at 10 µM [15] [%] | inhibition [9] [%] | inhibition of growth at 100 µM ([10]; read-out: GI) [%]
Fc1cc(Cl)ccc1-c1nn2c(-c3ccncc3)nnc2s1 | 46.2 | 0.92 | 77.8 | 49.5 | 80.9 | 44.4 | 55.6 | 85.5 | 9.57 | 52.5 | 42.5 | 21.3 | 47.2 | 73.7 | 51.6 |  | 
c1coc(-c2nn3c(-c4ccncc4)nnc3s2)c1 | 75.8 | 3.24 | 60.9 | 77.2 | 63.8 | 41 | 50.9 | 67.9 | 61.6 | 81.2 | 71.5 | 12.4 | 44.9 | 56 | 48.2 |  | 
Fc1ccc(-c2nn3c(-c4ccncc4)nnc3s2)cc1Cl | 51.6 | 2.01 | 46.6 | 54.3 | 50.9 | 40.9 | 51.4 | 53.7 |  | 56.7 | 47.7 | 30.2 | 43.6 | 43.6 | 46.3 | 14.4 | 
CN(C)C(=O)Oc1cccc([N+](C)(C)C)c1 [NEOSTIGMINE] |  |  |  |  |  |  |  |  | 26.1 |  |  | 14.2 |  |  |  |  | 
c1ccc2c(C3=Nn4c(nnc4-c4ccncc4)SC3)cccc2c1 | 49 | 4.45 | 59.9 | 52.9 | 63.7 | 53.3 | 69.2 | 68.2 | 52.8 | 55.6 | 47.3 | 13.7 | 60.7 | 55.2 | 64.7 |  | 
CCOc1ccc(Cc2nn3c(-c4ccncc4)nnc3s2)cc1 | 60.8 | 6.17 | 63.8 | 63 | 67.4 | 38.2 | 48.6 | 70.5 | 32.1 | 66.8 | 56.4 | 3.48 | 40.9 | 60.2 | 45.4 |  | 
CC[C@]1(O)C[C@H]2CN(CCc3c([nH]c4ccccc34)[C@@](C(=O)OC)(c3cc4c(cc3OC)N(C=O)[C@H]3[C@@](O)(C(=O)OC)[C@H](OC(C)=O)[C@]5(CC)C=CCN6CC[C@]43[C@@H]65)C2)C1 [VINCRISTINE] |  |  | 70.9 |  | 72.6 | 69.8 | 74.5 | 74.5 |  |  |  |  | 70.9 | 69.8 | 72.6 |  | 
COc1ccc(OCc2nn3c(-c4ccncc4)nnc3s2)cc1 | 52.2 | 3.72 | 61.7 | 57.2 | 65.6 | 63.3 | 74 | 68.9 | 37.9 | 60.5 | 49.6 | 0.77 | 68.8 | 57.2 | 71.9 |  | 
c1ccc(-c2ccc(C3=Nn4c(nnc4-c4ccncc4)SC3)cc2)cc1 | 55.9 | 3.84 | 47.8 | 58.9 | 62.3 | 32.7 | 45.8 | 56.9 | 42.6 | 61.2 | 52.3 | 16.1 | 37.5 | 44.5 | 41.8 |  | 
Nn1c(S)nnc1-c1ccncc1 | 33.6 | 4.43 | 43.4 | 36.7 | 47.4 | 39.6 | 48.3 | 51.5 | 49.6 |  | 30.9 | 13.5 | 42.1 | 40.4 | 45.1 |  | 39.5
C[C@@H]1[C@H](O)[C@@H](C)/C=C/C=C/C=C/C=C/C=C/C=C/C=C/[C@H](O[C@@H]2O[C@H](C)[C@@H](O)[C@H](N)[C@@H]2O)C[C@@H]2O[C@](O)(C[C@@H](O)C[C@@H](O)[C@H](O)CC[C@@H](O)C[C@@H](O)CC(=O)O[C@H]1C)C[C@H](O)[C@H]2C(=O)O [AMPHOTERICIN B] | 74.8 |  |  | 76.3 |  |  |  |  |  | 79.8 | 69.9 |  |  |  |  |  | 
O=[N+]([O-])c1cccc(C2=Nn3c(nnc3-c3ccncc3)SC2)c1 | 57.5 | 3.59 | 62.1 | 59.6 | 65.5 | 48.2 | 67.1 | 69.4 | 16.6 | 63.1 | 54.6 | 28 | 55.1 | 57.9 | 62.5 |  | 
Fc1cccc(C2=Nn3c(nnc3-c3ccncc3)SC2)c1 | 46.1 | 9.83 | 72.3 | 49.6 | 75.6 | 54.6 | 64.3 | 78.6 |  | 52.3 | 44.9 | 18.6 | 56.9 | 69.6 | 61.2 | 38.7 | 
Fc1ccc(OCc2nn3c(-c4ccncc4)nnc3s2)cc1 | 49.1 | 2.59 | 25.6 | 51.4 | 28.5 | 43.8 | 52.7 | 32 | 54.1 | 53.8 | 46.7 | 36.8 | 45.4 | 21.3 | 48.3 |  | 
Cc1ccccc1OCc1nn2c(-c3ccncc3)nnc2s1 | 65.5 | 3.08 | 53.2 | 68.9 | 56.8 | 51.2 | 62.1 | 59.2 | 51.3 | 71.4 | 62.1 | 41.5 | 54.9 | 50.5 | 56.5 |  | 
Oc1ccc(OCc2nn3c(-c4ccncc4)nnc3s2)cc1 | 41.9 | 5.61 | 56.3 | 45.3 | 60.9 | 51.6 | 60.5 | 63.7 | 39.1 | 48 | 37.2 | 15.6 | 53.7 | 52.6 | 56.2 |  | 
